Measurements reported in ChEMBL document CHEMBL1136635, “Modification of the N-terminus of peptidomimetic protein tyrosine phosphatase 1B (PTP1B) inhibitors: identification of analogues with cellular activity” (Bioorg Med Chem Lett, 2003).

Molecular target: Receptor-type tyrosine-protein phosphatase F (Homo sapiens) (UniProt P10586)
Assay: Inhibitory activity against phosphatase (LAR) at a concentration of 100 uM
In short: (§1)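 Purified recombinant human enzyme constructs; PTP1B is a C-terminally truncated soluble form, tested alongside LAR and SHP-2. Activity is read as the initial rate of p-nitrophenyl phosphate (pNPP) hydrolysis and reported as percent inhibition. PTP1B is tested at 100, 10 and 1 µM, or 10 and 1 µM in the salicylate series; LAR and SHP-2 at 100 µM.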

Chain of Receptor-type tyrosine-protein phosphatase F (Homo sapiens) (P10586 whole entry): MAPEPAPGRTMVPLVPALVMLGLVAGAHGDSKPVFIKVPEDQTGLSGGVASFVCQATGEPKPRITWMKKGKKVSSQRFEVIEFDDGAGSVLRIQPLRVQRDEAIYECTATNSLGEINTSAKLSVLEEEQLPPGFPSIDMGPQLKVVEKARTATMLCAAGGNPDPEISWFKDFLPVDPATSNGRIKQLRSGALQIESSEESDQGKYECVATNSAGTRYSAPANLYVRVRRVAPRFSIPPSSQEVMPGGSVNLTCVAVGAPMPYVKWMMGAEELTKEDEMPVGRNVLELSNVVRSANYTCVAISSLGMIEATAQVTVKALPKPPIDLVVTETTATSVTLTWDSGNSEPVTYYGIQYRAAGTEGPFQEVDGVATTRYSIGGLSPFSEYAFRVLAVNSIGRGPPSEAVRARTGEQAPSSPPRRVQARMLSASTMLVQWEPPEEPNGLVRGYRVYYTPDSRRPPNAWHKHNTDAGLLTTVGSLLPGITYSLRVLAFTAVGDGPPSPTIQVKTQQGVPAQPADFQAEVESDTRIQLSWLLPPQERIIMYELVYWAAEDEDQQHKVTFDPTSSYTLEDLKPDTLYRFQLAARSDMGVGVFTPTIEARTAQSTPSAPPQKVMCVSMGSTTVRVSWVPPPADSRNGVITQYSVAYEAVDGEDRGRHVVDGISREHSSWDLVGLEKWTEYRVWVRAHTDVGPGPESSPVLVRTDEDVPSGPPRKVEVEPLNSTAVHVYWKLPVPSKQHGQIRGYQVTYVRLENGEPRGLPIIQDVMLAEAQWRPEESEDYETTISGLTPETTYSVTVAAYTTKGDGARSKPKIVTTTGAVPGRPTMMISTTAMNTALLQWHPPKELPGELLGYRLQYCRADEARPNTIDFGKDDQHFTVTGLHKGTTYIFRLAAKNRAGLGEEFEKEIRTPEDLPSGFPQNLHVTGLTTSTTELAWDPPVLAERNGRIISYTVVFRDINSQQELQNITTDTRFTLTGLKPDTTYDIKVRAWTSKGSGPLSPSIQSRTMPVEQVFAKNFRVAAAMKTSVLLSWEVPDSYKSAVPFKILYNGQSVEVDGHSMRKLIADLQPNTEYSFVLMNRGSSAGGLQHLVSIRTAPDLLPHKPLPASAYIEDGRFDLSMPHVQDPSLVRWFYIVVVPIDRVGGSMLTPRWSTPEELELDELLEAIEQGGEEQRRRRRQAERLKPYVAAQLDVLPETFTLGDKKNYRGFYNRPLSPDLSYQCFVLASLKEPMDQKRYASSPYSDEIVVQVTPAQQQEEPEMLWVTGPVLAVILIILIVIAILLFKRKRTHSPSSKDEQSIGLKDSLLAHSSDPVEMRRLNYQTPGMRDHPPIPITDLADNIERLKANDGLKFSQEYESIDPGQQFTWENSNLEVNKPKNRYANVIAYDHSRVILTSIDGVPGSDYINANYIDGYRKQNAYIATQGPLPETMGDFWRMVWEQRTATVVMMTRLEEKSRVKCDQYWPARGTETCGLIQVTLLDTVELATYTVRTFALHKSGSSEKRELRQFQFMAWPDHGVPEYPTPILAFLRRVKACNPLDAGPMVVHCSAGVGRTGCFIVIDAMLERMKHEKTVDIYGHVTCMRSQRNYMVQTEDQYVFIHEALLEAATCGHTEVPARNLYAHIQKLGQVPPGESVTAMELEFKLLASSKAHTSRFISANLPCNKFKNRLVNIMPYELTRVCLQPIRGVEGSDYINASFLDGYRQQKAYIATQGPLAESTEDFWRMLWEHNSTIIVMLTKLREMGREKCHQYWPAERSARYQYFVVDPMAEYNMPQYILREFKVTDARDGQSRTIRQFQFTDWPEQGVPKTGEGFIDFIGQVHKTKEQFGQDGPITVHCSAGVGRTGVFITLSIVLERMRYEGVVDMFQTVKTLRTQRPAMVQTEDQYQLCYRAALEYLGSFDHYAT

Row | Compound | inhibition [%]
1 | CCCCCNC(=O)[C@H](Cc1ccc(OC(C(=O)O)C(=O)O)cc1)NC(=O)[C@H](Cc1ccccc1)NC(=O)CCN(CC)CC | 0
2 | CCCCCNC(=O)[C@H](Cc1ccc(OCC(=O)O)c(C(=O)O)c1)NC(=O)[C@H](Cc1ccccc1)NC(=O)CCCc1ccccc1 | 0
3 | CCCCCNC(=O)[C@H](Cc1ccc(OCC(=O)O)c(C(=O)O)c1)NC(=O)[C@H](Cc1ccccc1)NC(=O)Cc1cccc(O)c1 | 6
4 | CCCCCNC(=O)[C@H](Cc1ccc(OC(C(=O)O)C(=O)O)cc1)NC(=O)[C@H](Cc1ccc2ccccc2c1)NC(=O)OC(C)(C)C | 4
5 | CCCCCNC(=O)[C@H](Cc1ccc(OCC(=O)O)c(C(=O)O)c1)NC(=O)[C@H](Cc1ccccc1)NC(=O)CCNS(C)(=O)=O | 10

Further lines, results first:

Row | inhibition [%] | Compound
6 | 1 | CCCCCNC(=O)[C@H](Cc1ccc(OCC(=O)O)c(C(=O)O)c1)NC(=O)[C@H](CO)NC(=O)OC(C)(C)C
7 | 0 | CCCCCNC(=O)[C@H](Cc1ccc(OCC(=O)O)c(C(=O)O)c1)NC(=O)[C@H](Cc1ccc(O)cc1)NC(=O)OC(C)(C)C

Test system: not listed separately
Assay: Uptake of 2-DOG (2-deoxyglucose) into L6 myocytes in the presence of half-maximal concentration of insulin at 100 uM
Format: functional, Rattus norvegicus
In short: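 L6 myotubes are exposed to compound at 100 µM with 10 nM insulin, a dose eliciting about 50% of maximal uptake. The initial rate of 2-[3H]deoxyglucose uptake is measured, with L-[14C]glucose marking extracellular space, and normalized to recovered lysate protein. Net insulin-dependent transport with inhibitor is expressed as a percent of that without inhibitor.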

Row | Compound | Control Uptake [%]
8 | CCCCCNC(=O)[C@H](Cc1ccc(OC(C(=O)O)C(=O)O)cc1)NC(=O)[C@H](Cc1ccccc1)NC(=O)CCN(CC)CC | 89
9 | CCCCCNC(=O)[C@H](Cc1ccc(OCC(=O)O)c(C(=O)O)c1)NC(=O)[C@H](CO)NC(=O)OC(C)(C)C | 84
10 | CCCCCNC(=O)[C@H](Cc1ccc(OCC(=O)O)c(C(=O)O)c1)NC(=O)[C@H](Cc1ccccc1)NC(=O)CCCc1ccccc1 | 73
11 | CCCCCNC(=O)[C@H](Cc1ccc(OCC(=O)O)c(C(=O)O)c1)NC(=O)[C@H](Cc1ccccc1)NC(=O)Cc1cccc(O)c1 | 108
12 | CCCCCNC(=O)[C@H](Cc1ccc(OC(C(=O)O)C(=O)O)cc1)NC(=O)[C@H](Cc1ccc2ccccc2c1)NC(=O)OC(C)(C)C | 62
13 | CCCCCNC(=O)[C@H](Cc1ccc(OCC(=O)O)c(C(=O)O)c1)NC(=O)[C@H](Cc1ccccc1)NC(=O)CCNS(C)(=O)=O | 81
14 | CCCCCNC(=O)[C@H](Cc1ccc(OCC(=O)O)c(C(=O)O)c1)NC(=O)[C@H](Cc1ccc(O)cc1)NC(=O)OC(C)(C)C | 115

Molecular target: T1, Tyrosine-protein phosphatase non-receptor type 11 (Homo sapiens) (UniProt Q06124)
T1 sequence (whole entry): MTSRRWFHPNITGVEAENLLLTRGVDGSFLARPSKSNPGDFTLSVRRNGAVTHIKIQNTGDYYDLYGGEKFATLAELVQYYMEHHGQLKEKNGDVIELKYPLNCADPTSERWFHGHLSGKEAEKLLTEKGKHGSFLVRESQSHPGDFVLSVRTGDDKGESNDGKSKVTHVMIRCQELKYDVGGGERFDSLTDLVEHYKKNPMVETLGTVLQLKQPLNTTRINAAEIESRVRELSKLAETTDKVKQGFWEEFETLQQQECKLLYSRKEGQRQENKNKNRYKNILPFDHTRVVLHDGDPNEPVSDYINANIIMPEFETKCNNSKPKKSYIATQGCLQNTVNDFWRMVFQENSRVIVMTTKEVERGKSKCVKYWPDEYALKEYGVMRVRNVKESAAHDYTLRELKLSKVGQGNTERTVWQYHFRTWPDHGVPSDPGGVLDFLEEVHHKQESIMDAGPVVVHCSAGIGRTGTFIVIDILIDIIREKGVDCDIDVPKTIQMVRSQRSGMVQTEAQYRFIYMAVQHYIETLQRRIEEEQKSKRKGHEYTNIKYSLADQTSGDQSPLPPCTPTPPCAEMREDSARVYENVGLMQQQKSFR
Assay: Inhibition of recombinant human phosphatase (SHP-2) at a concentration of 100 uM
In short: as §1

Row | Compound | inhibition [%]
15 | CCCCCNC(=O)[C@H](Cc1ccc(OC(C(=O)O)C(=O)O)cc1)NC(=O)[C@H](Cc1ccccc1)NC(=O)CCN(CC)CC | 14
16 | CCCCCNC(=O)[C@H](Cc1ccc(OCC(=O)O)c(C(=O)O)c1)NC(=O)[C@H](Cc1ccccc1)NC(=O)CCCc1ccccc1 | 17
17 | CCCCCNC(=O)[C@H](Cc1ccc(OCC(=O)O)c(C(=O)O)c1)NC(=O)[C@H](Cc1ccccc1)NC(=O)Cc1cccc(O)c1 | 32
18 | CCCCCNC(=O)[C@H](Cc1ccc(OC(C(=O)O)C(=O)O)cc1)NC(=O)[C@H](Cc1ccc2ccccc2c1)NC(=O)OC(C)(C)C | 3
19 | CCCCCNC(=O)[C@H](Cc1ccc(OCC(=O)O)c(C(=O)O)c1)NC(=O)[C@H](Cc1ccccc1)NC(=O)CCNS(C)(=O)=O | 25

Continued, values first:

Row | inhibition [%] | Compound
20 | 4 | CCCCCNC(=O)[C@H](Cc1ccc(OCC(=O)O)c(C(=O)O)c1)NC(=O)[C@H](CO)NC(=O)OC(C)(C)C
21 | 5 | CCCCCNC(=O)[C@H](Cc1ccc(OCC(=O)O)c(C(=O)O)c1)NC(=O)[C@H](Cc1ccc(O)cc1)NC(=O)OC(C)(C)C

Molecular target: T2, Tyrosine-protein phosphatase non-receptor type 1 (Homo sapiens) (UniProt P18031)
T2 sequence (whole entry): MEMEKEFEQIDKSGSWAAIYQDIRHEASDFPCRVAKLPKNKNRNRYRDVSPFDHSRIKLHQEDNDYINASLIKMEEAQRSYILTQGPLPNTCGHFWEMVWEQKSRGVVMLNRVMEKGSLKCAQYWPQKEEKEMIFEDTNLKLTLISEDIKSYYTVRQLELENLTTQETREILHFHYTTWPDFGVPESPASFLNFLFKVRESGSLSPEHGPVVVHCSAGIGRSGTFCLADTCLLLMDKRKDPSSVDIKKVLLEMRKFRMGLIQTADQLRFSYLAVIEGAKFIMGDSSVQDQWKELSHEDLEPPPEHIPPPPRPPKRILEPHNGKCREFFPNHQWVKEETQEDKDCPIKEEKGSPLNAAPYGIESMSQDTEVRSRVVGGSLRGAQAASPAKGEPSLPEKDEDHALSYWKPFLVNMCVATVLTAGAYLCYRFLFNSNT
Assay: Inhibitory activity against human protein tyrosine phosphatase 1B (PTP1B) at a concentration of 1 uM
In short: as §1

Row | Compound | inhibition [%]
22 | CCCCCNC(=O)[C@H](Cc1ccc(OC(C(=O)O)C(=O)O)cc1)NC(=O)[C@H](Cc1ccccc1)NC(=O)CCN(CC)CC | 12
23 | CCCCCNC(=O)[C@H](Cc1ccc(OCC(=O)O)c(C(=O)O)c1)NC(=O)[C@H](Cc1ccccc1)NC(=O)CCCc1ccccc1 | 19
24 | CCCCCNC(=O)[C@H](Cc1ccc(OCC(=O)O)c(C(=O)O)c1)NC(=O)[C@H](Cc1ccccc1)NC(=O)Cc1cccc(O)c1 | 43
25 | CCCCCNC(=O)[C@H](Cc1ccc(OC(C(=O)O)C(=O)O)cc1)NC(=O)[C@H](Cc1ccc2ccccc2c1)NC(=O)OC(C)(C)C | 3
26 | CCCCCNC(=O)[C@H](Cc1ccc(OCC(=O)O)c(C(=O)O)c1)NC(=O)[C@H](Cc1ccccc1)NC(=O)CCNS(C)(=O)=O | 15

Now from value to compound:

Row | inhibition [%] | Compound
27 | 11 | CCCCCNC(=O)[C@H](Cc1ccc(OCC(=O)O)c(C(=O)O)c1)NC(=O)[C@H](CO)NC(=O)OC(C)(C)C
28 | 32 | CCCCCNC(=O)[C@H](Cc1ccc(OCC(=O)O)c(C(=O)O)c1)NC(=O)[C@H](Cc1ccc(O)cc1)NC(=O)OC(C)(C)C

Molecular target: T2, Tyrosine-protein phosphatase non-receptor type 1 (Homo sapiens)
Assay: Inhibitory activity against human protein tyrosine phosphatase 1B (PTP1B) at a concentration of 100 uM
In short: as §1

Row | Compound | inhibition [%]
29 | CCCCCNC(=O)[C@H](Cc1ccc(OC(C(=O)O)C(=O)O)cc1)NC(=O)[C@H](Cc1ccccc1)NC(=O)CCN(CC)CC | 92
30 | CCCCCNC(=O)[C@H](Cc1ccc(OC(C(=O)O)C(=O)O)cc1)NC(=O)[C@H](Cc1ccc2ccccc2c1)NC(=O)OC(C)(C)C | 90

Molecular target: T2, Tyrosine-protein phosphatase non-receptor type 1 (Homo sapiens)
Assay: Inhibitory activity against human protein tyrosine phosphatase 1B (PTP1B) at a concentration of 10 uM
In short: as §1

Row | Compound | inhibition [%]
31 | CCCCCNC(=O)[C@H](Cc1ccc(OC(C(=O)O)C(=O)O)cc1)NC(=O)[C@H](Cc1ccccc1)NC(=O)CCN(CC)CC | 54
32 | CCCCCNC(=O)[C@H](Cc1ccc(OCC(=O)O)c(C(=O)O)c1)NC(=O)[C@H](Cc1ccccc1)NC(=O)CCCc1ccccc1 | 70
33 | CCCCCNC(=O)[C@H](Cc1ccc(OCC(=O)O)c(C(=O)O)c1)NC(=O)[C@H](Cc1ccccc1)NC(=O)Cc1cccc(O)c1 | 86
34 | CCCCCNC(=O)[C@H](Cc1ccc(OC(C(=O)O)C(=O)O)cc1)NC(=O)[C@H](Cc1ccc2ccccc2c1)NC(=O)OC(C)(C)C | 29
35 | CCCCCNC(=O)[C@H](Cc1ccc(OCC(=O)O)c(C(=O)O)c1)NC(=O)[C@H](Cc1ccccc1)NC(=O)CCNS(C)(=O)=O | 73

Other lines, results leading:

Row | inhibition [%] | Compound
36 | 41 | CCCCCNC(=O)[C@H](Cc1ccc(OCC(=O)O)c(C(=O)O)c1)NC(=O)[C@H](CO)NC(=O)OC(C)(C)C
37 | 81 | CCCCCNC(=O)[C@H](Cc1ccc(OCC(=O)O)c(C(=O)O)c1)NC(=O)[C@H](Cc1ccc(O)cc1)NC(=O)OC(C)(C)C
